Source: ChEMBL document CHEMBL1138533 (Antimicrob Agents Chemother, 2007)
One block for each compound: values may come before it.

Experiments:
Type in all cases: ADME, organism-based
[1] = Drug concentration in beta lactamase-positive Haemophilus influenzae pharmacokinetic simulation model dosed as amoxicillin-clavulanic acid at simulated human serum concentration of 2000/125 mg, po bid after 3 hrs; settings: in vivo
[2] = Unbound drug concentration in beta lactamase-negative Haemophilus influenzae pharmacokinetic simulation model dosed as amoxicillin-clavulanic acid at simulated human serum concentration of 2000/125 mg, po bid after 10 hrs
Method in brief: (§1)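 Two-compartment hollow-fibre dynamic model at 37°C, Haemophilus test medium; total or free serum profiles of oral bid regimens simulated over 48 h by computer-controlled peristaltic dilution. […] Parameters from noncompartmental analysis: Cmax/Tmax observed, AUC0-24 by linear-log trapezoidal rule. Triplicate.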

[3] = Unbound drug concentration in beta lactamase-positive Haemophilus influenzae pharmacokinetic simulation model dosed as amoxicillin-clavulanic acid at simulated human serum concentration of 2000/125 mg, po bid after 4 hrs; method in brief: as §1
[4] = Unbound drug concentration in beta lactamase-positive Haemophilus influenzae pharmacokinetic simulation model dosed as amoxicillin-clavulanic acid at simulated human serum concentration of 2000/125 mg, po bid after 1 hr; method in brief: as §1
[5] = Half life of free unbound fraction in beta lactamase-negative Haemophilus influenzae pharmacokinetic simulation model dosed as amoxicillin-clavulanic acid at simulated human serum concentration of 2000/125 mg, po bid after 48 hrs; settings: read-out: ft1/2 (converted)
[6] = fAUC (0 to 24 hrs) in beta lactamase-positive Haemophilus influenzae pharmacokinetic simulation model dosed as amoxicillin-clavulanic acid at simulated human serum concentration of 2000/125 mg, po bid after 48 hrs; settings: in vivo; method in brief: as §1
[7] = Drug concentration in beta lactamase-positive Haemophilus influenzae pharmacokinetic simulation model dosed as amoxicillin-clavulanic acid at simulated human serum concentration of 2000/125 mg, po bid after 10 hrs
[8] = fAUC (0 to 24 hrs) in beta lactamase-negative Haemophilus influenzae pharmacokinetic simulation model dosed as amoxicillin-clavulanic acid at simulated human serum concentration of 2000/125 mg, po bid after 48 hrs; settings: in vivo; method in brief: as §1
[9] = Drug concentration in beta lactamase-positive Haemophilus influenzae pharmacokinetic simulation model dosed as amoxicillin-clavulanic acid at simulated human serum concentration of 2000/125 mg, po bid after 4 hrs; settings: in vivo
[10] = Unbound drug concentration in beta lactamase-negative Haemophilus influenzae pharmacokinetic simulation model dosed as amoxicillin-clavulanic acid at simulated human serum concentration of 2000/125 mg, po bid after 6 hrs; method in brief: as §1
[11] = Unbound drug concentration in beta lactamase-negative Haemophilus influenzae pharmacokinetic simulation model dosed as amoxicillin-clavulanic acid at simulated human serum concentration of 2000/125 mg, po bid after 4 hrs; method in brief: as §1
[12] = Unbound drug concentration in beta lactamase-positive Haemophilus influenzae pharmacokinetic simulation model dosed as amoxicillin-clavulanic acid at simulated human serum concentration of 2000/125 mg, po bid after 3 hrs; settings: in vivo; method in brief: as §1
[13] = Cmax in beta lactamase-positive Haemophilus influenzae pharmacokinetic simulation model dosed as amoxicillin-clavulanic acid at simulated human serum concentration of 2000/125 mg, po bid after 48 hrs
[14] = Tmax in beta lactamase-negative Haemophilus influenzae pharmacokinetic simulation model dosed as amoxicillin-clavulanic acid at simulated human serum concentration of 2000/125 mg, po bid after 48 hrs; method in brief: as §1
[15] = Unbound drug concentration in beta lactamase-positive Haemophilus influenzae pharmacokinetic simulation model dosed as amoxicillin-clavulanic acid at simulated human serum concentration of 2000/125 mg, po bid after 8 hrs; settings: in vivo; method in brief: as §1
[16] = Unbound drug concentration in beta lactamase-negative Haemophilus influenzae pharmacokinetic simulation model dosed as amoxicillin-clavulanic acid at simulated human serum concentration of 2000/125 mg, po bid after 3 hrs; method in brief: as §1
[17] = AUC (0 to 24 hrs) in beta lactamase-negative Haemophilus influenzae pharmacokinetic simulation model dosed as amoxicillin-clavulanic acid at simulated human serum concentration of 2000/125 mg, po bid after 48 hrs
[18] = Unbound drug concentration in beta lactamase-positive Haemophilus influenzae pharmacokinetic simulation model dosed as amoxicillin-clavulanic acid at simulated human serum concentration of 2000/125 mg, po bid after 6 hrs; settings: in vivo; method in brief: as §1
[19] = Cmax in beta lactamase-negative Haemophilus influenzae pharmacokinetic simulation model dosed as amoxicillin-clavulanic acid at simulated human serum concentration of 2000/125 mg, po bid after 48 hrs
[20] = Unbound drug concentration in beta lactamase-positive Haemophilus influenzae pharmacokinetic simulation model dosed as amoxicillin-clavulanic acid at simulated human serum concentration of 2000/125 mg, po bid after 1.5 hr; method in brief: as §1
[21] = Drug concentration in beta lactamase-negative Haemophilus influenzae pharmacokinetic simulation model dosed as amoxicillin-clavulanic acid at simulated human serum concentration of 2000/125 mg, po bid after 2 hrs; settings: in vivo
[22] = Unbound drug concentration in beta lactamase-negative Haemophilus influenzae pharmacokinetic simulation model dosed as amoxicillin-clavulanic acid at simulated human serum concentration of 2000/125 mg, po bid after 1.5 hr; method in brief: as §1
[23] = Unbound drug concentration in beta lactamase-negative Haemophilus influenzae pharmacokinetic simulation model dosed as amoxicillin-clavulanic acid at simulated human serum concentration of 2000/125 mg, po bid after 8 hrs; method in brief: as §1
[24] = Unbound drug concentration in beta lactamase-positive Haemophilus influenzae pharmacokinetic simulation model dosed as amoxicillin-clavulanic acid at simulated human serum concentration of 2000/125 mg, po bid after 10 hrs; settings: in vivo; method in brief: as §1
[25] = Drug concentration in beta lactamase-positive Haemophilus influenzae pharmacokinetic simulation model dosed as amoxicillin-clavulanic acid at simulated human serum concentration of 2000/125 mg, po bid after 1 hr; settings: in vivo
[26] = fTmax in beta lactamase-negative Haemophilus influenzae pharmacokinetic simulation model dosed as amoxicillin-clavulanic acid at simulated human serum concentration of 2000/125 mg, po bid after 48 hrs; settings: read-out: fTmax; method in brief: as §1
[27] = AUC (0 to 24 hrs) in beta lactamase-positive Haemophilus influenzae pharmacokinetic simulation model dosed as amoxicillin-clavulanic acid at simulated human serum concentration of 2000/125 mg, po bid after 48 hrs
[28] = Drug concentration in beta lactamase-negative Haemophilus influenzae pharmacokinetic simulation model dosed as amoxicillin-clavulanic acid at simulated human serum concentration of 2000/125 mg, po bid after 10 hrs; settings: in vivo
[29] = Drug concentration in beta lactamase-positive Haemophilus influenzae pharmacokinetic simulation model dosed as amoxicillin-clavulanic acid at simulated human serum concentration of 2000/125 mg, po bid after 12 hrs; settings: in vivo
[30] = fCmax in beta lactamase-negative Haemophilus influenzae pharmacokinetic simulation model dosed as amoxicillin-clavulanic acid at simulated human serum concentration of 2000/125 mg, po bid after 48 hrs; settings: in vivo; method in brief: as §1
[31] = Unbound drug concentration in beta lactamase-positive Haemophilus influenzae pharmacokinetic simulation model dosed as amoxicillin-clavulanic acid at simulated human serum concentration of 2000/125 mg, po bid after 12 hrs; settings: in vivo; method in brief: as §1
[32] = Drug concentration in beta lactamase-negative Haemophilus influenzae pharmacokinetic simulation model dosed as amoxicillin-clavulanic acid at simulated human serum concentration of 2000/125 mg, po bid after 1 hr
[33] = Drug concentration in beta lactamase-positive Haemophilus influenzae pharmacokinetic simulation model dosed as amoxicillin-clavulanic acid at simulated human serum concentration of 2000/125 mg, po bid after 6 hrs; settings: in vivo
[34] = Unbound drug concentration in beta lactamase-negative Haemophilus influenzae pharmacokinetic simulation model dosed as amoxicillin-clavulanic acid at simulated human serum concentration of 2000/125 mg, po bid after 2 hrs; method in brief: as §1
[35] = Unbound drug concentration in beta lactamase-negative Haemophilus influenzae pharmacokinetic simulation model dosed as amoxicillin-clavulanic acid at simulated human serum concentration of 2000/125 mg, po bid after 12 hrs; method in brief: as §1
[36] = fCmax in beta lactamase-positive Haemophilus influenzae pharmacokinetic simulation model dosed as amoxicillin-clavulanic acid at simulated human serum concentration of 2000/125 mg, po bid after 48 hrs; settings: in vivo; method in brief: as §1
[37] = Unbound drug concentration in beta lactamase-negative Haemophilus influenzae pharmacokinetic simulation model dosed as amoxicillin-clavulanic acid at simulated human serum concentration of 2000/125 mg, po bid after 1 hr; method in brief: as §1
[38] = Unbound drug concentration in beta lactamase-positive Haemophilus influenzae pharmacokinetic simulation model dosed as amoxicillin-clavulanic acid at simulated human serum concentration of 2000/125 mg, po bid after 2 hrs; settings: in vivo; method in brief: as §1
[39] = Half life in beta lactamase-negative Haemophilus influenzae pharmacokinetic simulation model dosed as amoxicillin-clavulanic acid at simulated human serum concentration of 2000/125 mg, po bid after 48 hrs
[40] = Protein binding in beta lactamase-negative Haemophilus influenzae pharmacokinetic simulation model dosed as amoxicillin-clavulanic acid at simulated human serum concentration of 2000/125 mg, po bid after 48 hrs; settings: read-out: PB (converted)
[41] = Drug concentration in beta lactamase-negative Haemophilus influenzae pharmacokinetic simulation model dosed as amoxicillin-clavulanic acid at simulated human serum concentration of 2000/125 mg, po bid after 3 hrs; settings: in vivo

Drug uptake [1]: 10.5 µg/mL
Drug uptake [2]: 0.6 µg/mL
Drug uptake [3]: 0.8 µg/mL
Drug uptake [4]: 9.9 µg/mL
half-life [5]: 1.4 h
fAUC [6]: 22500 ng·h/mL
Drug uptake [7]: < 0.03 µg/mL
fAUC [8]: 60700 ng·h/mL
Drug uptake [9]: 5.5 µg/mL
Drug uptake [10]: 5 µg/mL
Drug uptake [11]: 8.2 µg/mL
Drug uptake [12]: 2.9 µg/mL
Cmax [13]: 17400 ng/mL
Tmax [14]: 1.5 h
Drug uptake [15]: < 0.03 µg/mL
Drug uptake [16]: 10.1 µg/mL
AUC at 24 h [17]: 73100 ng·h/mL
Drug uptake [18]: < 0.03 µg/mL
Cmax [19]: 17200 ng/mL
Drug uptake [20]: 13.3 µg/mL
Drug uptake [21]: 15.5 µg/mL
Drug uptake [22]: 13.6 µg/mL
Drug uptake [23]: 1.7 µg/mL
Drug uptake [24]: < 0.03 µg/mL
Drug uptake [25]: 11.6 µg/mL
Tmax [26]: 1.5 h
AUC at 24 h [27]: 48700 ng·h/mL
Drug uptake [28]: 0.8 µg/mL
Drug uptake [29]: < 0.03 µg/mL
fCmax [30]: 13.6 µg/mL
Drug uptake [31]: < 0.03 µg/mL
Drug uptake [32]: 11.6 µg/mL
Drug uptake [33]: 2.1 µg/mL
Drug uptake [34]: 11.8 µg/mL
Drug uptake [35]: 0.3 µg/mL
fCmax [36]: 13.3 µg/mL
Drug uptake [37]: 10.4 µg/mL
Drug uptake [38]: 7.8 µg/mL
half-life [39]: 1.3 h
SMILES: CC1(C)S[C@@H]2[C@H](NC(=O)[C@H](N)c3ccc(O)cc3)C(=O)N2[C@H]1C(=O)O [AMOXICILLIN]

Drug uptake [1]: 0.7 µg/mL
Drug uptake [2]: < 0.03 µg/mL
Drug uptake [3]: 0.1 µg/mL
Drug uptake [4]: 0.9 µg/mL
half-life [5]: 1 h
fAUC [6]: 2800 ng·h/mL
Drug uptake [7]: < 0.03 µg/mL
fAUC [8]: 2900 ng·h/mL
Drug uptake [9]: 0.4 µg/mL
Drug uptake [10]: 0.1 µg/mL
Drug uptake [11]: 0.2 µg/mL
Drug uptake [12]: 0.4 µg/mL
Cmax [13]: 2100 ng/mL
Tmax [14]: 1.5 h
Drug uptake [15]: < 0.03 µg/mL
Drug uptake [16]: 0.5 µg/mL
AUC at 24 h [17]: 4700 ng·h/mL
Drug uptake [18]: 0.1 µg/mL
Cmax [19]: 2100 ng/mL
Drug uptake [20]: 1.4 µg/mL
Drug uptake [21]: 1.4 µg/mL
Drug uptake [22]: 1.5 µg/mL
Drug uptake [23]: < 0.03 µg/mL
Drug uptake [24]: < 0.03 µg/mL
Drug uptake [25]: 1.2 µg/mL
Tmax [26]: 1.5 h
AUC at 24 h [27]: 4500 ng·h/mL
Drug uptake [28]: < 0.03 µg/mL
Drug uptake [29]: < 0.03 µg/mL
fCmax [30]: 1.5 µg/mL
Drug uptake [31]: < 0.03 µg/mL
Drug uptake [32]: 1.3 µg/mL
fraction unbound at 48 h [40]: 0.75
Drug uptake [33]: 0.1 µg/mL
Drug uptake [34]: 1 µg/mL
Drug uptake [35]: < 0.03 µg/mL
fCmax [36]: 1.4 µg/mL
Drug uptake [37]: 0.9 µg/mL
Drug uptake [38]: 1 µg/mL
Drug uptake [41]: 0.7 µg/mL
half-life [39]: 1 h
SMILES: O=C(O)[C@H]1/C(=C/CO)O[C@@H]2CC(=O)N21 [CLAVULANIC ACID]
